From PubChem
SENP8 block-1: SENP8 protease inhibitors, primary screen, biochemical, luminescence; Sentrin-specific protease 8 (Homo sapiens), Q96LD8; purified SENP8, Z-RLRGG-aminoluciferin cleavage; inhibition, % at 10 µM; 330,000 compounds, 1.2% hits; AID 2540, 2010; in the data active = inhibition above about 50%
Target sequence (Q96LD8 whole entry, looked up): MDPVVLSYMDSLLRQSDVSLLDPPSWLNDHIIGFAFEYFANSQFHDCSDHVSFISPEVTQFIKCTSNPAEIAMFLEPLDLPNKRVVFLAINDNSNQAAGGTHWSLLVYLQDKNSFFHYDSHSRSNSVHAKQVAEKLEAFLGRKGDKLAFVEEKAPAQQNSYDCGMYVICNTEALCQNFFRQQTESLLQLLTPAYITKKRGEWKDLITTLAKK
SENP1 FRET inh: human SENP1 catalytic domain inhibitors, primary screen, biochemical, FRET, uHTS | Sentrin-specific protease 1 (Homo sapiens), Q9P0U3 | recombinant SENP1 catalytic domain, CyPet-SUMO1-YPet FRET cleavage | inhibition, % at 10 µM | 360,000 compounds, 0.21% hits | AID 624204, 2012;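 active = inhibition at least 30% at 10 µM, raw YFP signal under a set limit, fluorescence ratio 0.5 to 1.5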
Target sequence (Q9P0U3 419-644 limits assumed): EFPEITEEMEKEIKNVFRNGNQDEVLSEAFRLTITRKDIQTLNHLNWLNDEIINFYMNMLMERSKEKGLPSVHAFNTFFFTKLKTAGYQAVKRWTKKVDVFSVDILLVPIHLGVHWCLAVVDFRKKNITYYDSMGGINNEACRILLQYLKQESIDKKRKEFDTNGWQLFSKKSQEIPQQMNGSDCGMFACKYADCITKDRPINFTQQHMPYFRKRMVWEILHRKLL
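Test system: recombinant human SENP1 catalytic domain, His6-tagged / Medium: pH 8 Tris buffer with EDTA, NaCl, BME, BSA, NP40, catalase / Also added: SUMO1 FRET substrate flanked by Cypet and Ypet, 25 nM / Times: 50 min reaction at room temperature / Signal: FRET, CFP and YFP emission / Control set: no-enzyme low control and enzyme-plus-DMSO high control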
SENP8 block-2: human SENP8 protease inhibitors, primary screen, biochemical, fluorescence, Nedd8 protein substrate, uHTS. Sentrin-specific protease 8 (Homo sapiens), Q96LD8. recombinant SENP8. inhibition, % at 20 µM. 360,000 compounds, 0.64% hits. AID 602440, 2012; in the data active = inhibition mostly above about 40%, no sharp cut-off; inactive = mostly below about 27%
SENP7 block: SENP7 protease inhibitors, primary screen, biochemical, luminescence, uHTS; recombinant SENP7, Z-RLRGG-aminoluciferin luminescence, 40 min; 330,000 compounds, 1.5% hits; AID 434973, 2010; Sentrin-specific protease 7 (Homo sapiens), Q9BQF6; inhibition, % at 5 µM;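 active = inhibition above about 50% at the single test dose, limit read from the data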
SENP6 inh: SENP6 protease inhibitors, primary screen, biochemical, luminescence, uHTS | AID 2599, 2010 | inhibition, % at 10 µM | 330,000 compounds, 1.8% hits | Recombinant SENP6 catalytic domain, aminoluciferin luminescence | Sentrin-specific protease 6 (Homo sapiens), Q9GZR1;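 active = inhibition above about 50% at the single tested dose, limit read from the data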
HSP90 inh: HSP90 inhibitors, primary screen, cell lysate, luminescence. AID 1789, 2009. 290,000 compounds, 0.91% hits. Rabbit reticulocyte lysate, luciferase refolding luminescence, 3 h. Heat shock protein HSP 90 (rabbit reticulocyte lysate; luciferase refolding). inhibition, % at 5.6 µM;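 active = inhibition above the screen-wide mean plus 3 SD, computed separately per campaign, cut at about 16% in these data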;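 also: inhibitors lower the luminescence because luciferase stays unfolded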
SENP8 confirm: SENP8 protease inhibitors, retest, confirmation, biochemical, luminescence, single concentration. Recombinant SENP8, Z-RLRGG-aminoluciferin luminescence, 60 min. inhibition, % at 12.5 µM. shares compounds with SENP7 block. AID 488912, 2010. 6,200 compounds, 40% hits;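 active = mean inhibition across replicates above about 50%, limit read from the data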
SENP6 confirm: SENP6 protease inhibitors, confirmation, biochemical, luminescence, single concentration | shares compounds with SENP7 block | recombinant SENP6, Z-RLRGG-aminoluciferin luminescence | inhibition, % at 12.5 µM | 6,200 compounds, 58% hits | AID 488915, 2010
SENP7 confirm: SENP7 protease inhibitors, retest, confirmation, biochemical, luminescence, single concentration | shares compounds with SENP7 block | recombinant SENP7, Z-RLRGG-aminoluciferin luminescence, 40 min | inhibition, % at 12.5 µM | 6,200 compounds, 69% hits | AID 488917, 2010
Casp3 select: caspase-3 protease inhibitors, confirmation, selectivity assay for SENP inhibitor project, biochemical, single concentration; 6,200 compounds, 60% hits; purified caspase-3, Z-DEVD-aminoluciferin luminescence, 60 min; shares compounds with SENP7 block; inhibition, % at 12.5 µM;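 active = mean inhibition above about 50%, limit read from the data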
Target sequence (P42574 28-227 limits assumed): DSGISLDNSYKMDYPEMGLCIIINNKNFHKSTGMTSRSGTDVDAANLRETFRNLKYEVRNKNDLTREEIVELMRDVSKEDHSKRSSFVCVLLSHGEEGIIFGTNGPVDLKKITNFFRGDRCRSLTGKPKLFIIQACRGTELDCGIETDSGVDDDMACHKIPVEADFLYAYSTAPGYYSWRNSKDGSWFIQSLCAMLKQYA
SENP luc ctr: luminescence interference (SENP counter-screen); shares compounds with SENP7 block; AID 488919; 6,200 compounds, 39% hits; Pre-incubated SENP8/Z-RLRGG-aminoluciferin, luciferase luminescence interference; inhibition, % at 12.5 µM;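 active = mean inhibition above about 50% when retested at one dose, limit read from the data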
Each line names hits and unclear results; the compound was inactive in the other large screens (follow-up assays come after a bar, where shown). A selection: hits, their analogues and other compounds. The true share with any hit is near 2.9%.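 The calls were made as follows, unless noted: active = mean inhibition above about 50% in the one-dose retest (limit read from the data); inactive = the rest.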

CCCC(C)CO (centres undefined)	none (no result: HSP90 inh)
Cc1ccc(NC(=O)c2ccccc2F)nc1	SENP7 block 51, SENP6 inh 74 | SENP8 confirm inactive | SENP6 confirm 58 | SENP7 confirm 85 | Casp3 select 86 | SENP luc ctr inactive
CCOC(=O)N1CCN(C(=O)Nc2cccc3ccccc23)CC1	SENP6 inh 51.9 | SENP8 confirm inactive | SENP6 confirm inactive | SENP7 confirm inactive | Casp3 select inactive | SENP luc ctr inactive
OCC[C@@H]1C[C@H](O)[C@@H](O)[C@@]2(OCCc3ccccc32)O1	none
Cc1ccc(C(=O)N2CCN(Cc3ccccc3)CC2)o1	none
CC(C)C[C@H](N)C(=O)N1CCC(C(=O)N[C@H](C(=O)NCc2ccc(F)cc2)C(C)C)CC1	none
O=C(CNC(=O)c1ccco1)OCc1ccccc1F	none (no result: HSP90 inh)
CCCN(C1CCS(=O)(=O)C1)S(=O)(=O)c1ccc(F)cc1 (centres undefined)	none (no result: HSP90 inh)
CCOC(=O)c1cccc(NC(=O)CSc2nnc(-c3ccncc3)n2CCCOC)c1	SENP7 block 99 | SENP8 confirm inactive | SENP6 confirm inactive | SENP7 confirm inactive | Casp3 select inactive | SENP luc ctr inactive
CC1C(=O)N(Cc2cn(CCC3OCCCO3)nn2)CCS(=O)(=O)N1Cc1ccc(-c2cccc(CO)c2)cc1 (centres undefined)	none (no result: SENP8 block-1, SENP7 block, SENP6 inh, HSP90 inh)
O=C(Nc1nccs1)c1cc(-c2ccccc2)nn1-c1ccccc1	none
Brc1ccc(N/N=C(/N=Nc2nn[nH]n2)c2ccccc2)cc1	none
COc1ccc(C(=O)NC2CCN(C(=S)NCc3ccco3)CC2)cc1	SENP7 block 60.0 | SENP8 confirm inactive | SENP6 confirm inactive | SENP7 confirm inactive | Casp3 select inactive | SENP luc ctr inactive
COc1ccc(NS(=O)(=O)c2ccc(NC(=S)NC(=O)c3cccnc3)cc2)nn1	none
Oc1ccccc1-c1n[nH]c(-c2ccccc2O)n1	none (no result: SENP8 block-1, SENP7 block, SENP6 inh, HSP90 inh)
Cc1ccccc1OCCC(=O)NNC(=O)COc1cccc(F)c1	none (no result: HSP90 inh)
CC(/C=N/n1c(-c2ccccc2)n[nH]c1=S)=C\c1ccco1	none
COc1ccc(C(=O)Nc2nnc(SCC(=O)Nc3ccc(NC(C)=O)cc3)s2)c(OC)c1	none
O=C(O)c1cc(/C=C/c2ccc(N3CCOCC3)cc2)nc2ccccc12	SENP8 block-1 70, SENP7 block 69 | SENP8 confirm 79 | SENP6 confirm 78 | SENP7 confirm 96 | Casp3 select 90 | SENP luc ctr 83
COc1ccc(C(=O)Nc2nnc(-c3cccs3)s2)cc1	SENP7 block 56 | SENP8 confirm inactive | SENP6 confirm inactive | SENP7 confirm inactive | Casp3 select inactive | SENP luc ctr inactive
Cc1ccc(C(=O)N=c2sccn2C)cc1S(=O)(=O)N1CCOCC1	none (no result: HSP90 inh)
COC(=O)c1ccc(-c2nc3cc(Cl)c(N)cc3s2)cc1	SENP7 block 97, SENP6 inh 63 | SENP8 confirm inactive | SENP6 confirm inactive | SENP7 confirm inactive | Casp3 select inactive | SENP luc ctr inactive
O=C(Nc1ccc(-c2nc3cccnc3s2)cc1)C1CCCO1 (centres undefined)	SENP8 block-1 90, SENP7 block 94, SENP6 inh 93, HSP90 inh 60 | SENP8 confirm 95 | SENP6 confirm 95 | SENP7 confirm 101 | Casp3 select 97 | SENP luc ctr 79
CCOc1ccc(C(=O)c2cc3ccc(O)cc3oc2=O)cc1	none
CC(=O)OC1CCC2(C)C(CCC3C2CC(=O)C2(C)C3CC(C3CCCC3=O)C2C(C)=O)C1 (centres undefined)	none (no result: SENP8 block-1, SENP7 block, SENP6 inh, HSP90 inh)
CC(=O)c1ccc(N=Nc2c(C)[nH][nH]c2=O)cc1	SENP8 block-2 56, SENP7 block 79, SENP6 inh 55 (no result: HSP90 inh) | SENP8 confirm 56 | SENP6 confirm 57 | SENP7 confirm 76 | Casp3 select 88 | SENP luc ctr inactive
O=C(NCc1ccccc1)C(=O)c1cn(CC(=O)N2CCOCC2)c2ccccc12	SENP7 block 55 | SENP8 confirm inactive | SENP6 confirm inactive | SENP7 confirm inactive | Casp3 select inactive | SENP luc ctr inactive
COc1ccc2cc(C(c3nnnn3C3CCCC3)N3CCc4ccccc4C3)c(=O)[nH]c2c1 (centres undefined)	SENP8 block-1 66, SENP7 block 74 | SENP8 confirm inactive | SENP6 confirm inactive | SENP7 confirm inactive | Casp3 select inactive | SENP luc ctr inactive
CC(C)(C)SCCNC(=O)c1ccccc1	none
CC(=O)Nc1ccc(OCc2ccc3c(c2)OCO3)cc1	SENP8 block-1 68, SENP7 block 85, SENP6 inh 82 | SENP8 confirm 75 | SENP6 confirm 74 | SENP7 confirm 93 | Casp3 select 88 | SENP luc ctr 51
COC(=O)c1[nH]c2ccc(C)cc2c1NC(=O)Oc1ccccc1	SENP8 block-1 51, SENP6 inh 82 | SENP8 confirm inactive | SENP6 confirm inactive | SENP7 confirm inactive | Casp3 select inactive | SENP luc ctr inactive
CC(=S)/C=C1\Sc2ccccc2N1C	none
COc1cc(/C=C(/C#N)c2nc3ccccc3[nH]2)ccc1OCC(=O)Nc1ccccc1C	none
C[C@@H]1CN([C@@H](C)CO)C(=O)CCCn2nncc2CO[C@H]1CN(C)S(=O)(=O)c1ccc(-c2ccccc2)cc1	none (no result: SENP8 block-1, SENP7 block, SENP6 inh, HSP90 inh)
